According to ChEMBL document CHEMBL1177762, “Identification of a sulfonamide series of CCR2 antagonists” (Bioorg Med Chem Lett, 2010):
pIC50, pKi: −log10 of the molar value. Values belong to the compound of their own block, whether it stands above or below them.

Key:
[1] = biological target: T1, C-C chemokine receptor type 2 (Homo sapiens, UniProt P41597); experiment: Antagonist activity at human CCR2 expressed in CHO cells assessed as inhibition of MCP1-induced [35S]-GTPgammaS binding after 3 hrs; type: functional, cell-based
Target sequence in this assay (P41597 whole entry): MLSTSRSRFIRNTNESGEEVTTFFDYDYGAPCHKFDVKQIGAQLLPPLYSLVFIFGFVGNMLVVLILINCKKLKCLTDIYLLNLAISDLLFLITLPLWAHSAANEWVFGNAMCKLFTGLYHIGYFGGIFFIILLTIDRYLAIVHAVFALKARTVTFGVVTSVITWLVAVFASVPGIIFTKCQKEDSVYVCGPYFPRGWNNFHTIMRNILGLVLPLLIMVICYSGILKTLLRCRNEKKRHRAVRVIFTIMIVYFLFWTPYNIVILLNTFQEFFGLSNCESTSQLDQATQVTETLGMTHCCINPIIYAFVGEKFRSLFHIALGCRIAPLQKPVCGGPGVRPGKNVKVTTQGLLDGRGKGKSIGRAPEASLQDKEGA

[2] = biological target: C-C chemokine receptor type 1 (Homo sapiens) (UniProt P32246); experiment: Antagonist activity at human CCR1
[3] = biological target: T1, C-C chemokine receptor type 2; experiment: Antagonist activity at CCR2 in human THP1 cells assessed as inhibition of CCL2-induced chemotaxis at 10 uM in presence of 1% human serum; type: functional, cell-based; details: THP-1
How it was run: (§1)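 Boyden chamber (48-well) chemotaxis of THP-1 cells stimulated with CCL2. Foetal bovine serum or human serum was added to the assay buffer.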
Target sequence in this assay (P41597 whole entry, looked up): as the sequence (P41597 whole entry) above

[4] = biological target: T1, C-C chemokine receptor type 2; experiment: Antagonist activity at CCR2 in human THP1 cells assessed as inhibition of CCL2-induced chemotaxis at 1 uM in presence of 0.1% human serum; type: functional, cell-based; details: THP-1; how it was run: as §1
Target sequence in this assay (P41597 whole entry, looked up): as the sequence (P41597 whole entry) above

[5] = biological target: T1, C-C chemokine receptor type 2; experiment: Antagonist activity at CCR2 in human THP1 cells assessed as inhibition of CCL2-induced chemotaxis at 1 uM in presence of 1% human serum; type: functional, cell-based; details: THP-1; how it was run: as §1
Target sequence in this assay (P41597 whole entry, looked up): as the sequence (P41597 whole entry) above

[6] = Lipophilicity, log D of the compound; type: physicochemical; details: octanol/water
[7] = biological target: T2, C-C chemokine receptor type 1 (Homo sapiens, UniProt P32246); experiment: Antagonist activity at human CCR1 assessed as inhibition of MIP-1-alpha-induced [35S]-GTPgammaS binding after 3 to 4 hrs; type: functional
T2 sequence (P32246 whole entry): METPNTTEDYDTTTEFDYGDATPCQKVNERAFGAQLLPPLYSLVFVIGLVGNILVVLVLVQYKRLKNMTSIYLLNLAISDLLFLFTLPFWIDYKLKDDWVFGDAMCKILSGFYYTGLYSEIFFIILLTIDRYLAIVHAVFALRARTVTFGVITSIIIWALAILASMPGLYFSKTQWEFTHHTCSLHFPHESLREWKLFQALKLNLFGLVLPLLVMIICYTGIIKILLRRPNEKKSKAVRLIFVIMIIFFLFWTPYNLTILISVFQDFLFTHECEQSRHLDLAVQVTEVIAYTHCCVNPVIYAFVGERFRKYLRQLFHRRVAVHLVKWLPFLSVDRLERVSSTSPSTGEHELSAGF

[8] = biological target: C-C chemokine receptor type 2 (Mus musculus, UniProt P51683); experiment: Antagonist activity at mouse CCR2; type: functional
[9] = Oral bioavailability in rat; type: ADME, organism-based; details: in vivo
[10] = Half life in iv dosed in rat; type: ADME, organism-based; details: in vivo
[11] = Clearance in rat; type: ADME, organism-based; details: in vivo
Rattus norvegicus = species: Rattus norvegicus; experiment: Volume of distribution in rat; type: ADME, organism-based; details: in vivo
Cytochrome P450 1A2 = biological target: T3, Cytochrome P450 1A2 (Homo sapiens, UniProt P05177); experiment: Inhibition of CYP1A2; type: ADME
T3 sequence (P05177 whole entry): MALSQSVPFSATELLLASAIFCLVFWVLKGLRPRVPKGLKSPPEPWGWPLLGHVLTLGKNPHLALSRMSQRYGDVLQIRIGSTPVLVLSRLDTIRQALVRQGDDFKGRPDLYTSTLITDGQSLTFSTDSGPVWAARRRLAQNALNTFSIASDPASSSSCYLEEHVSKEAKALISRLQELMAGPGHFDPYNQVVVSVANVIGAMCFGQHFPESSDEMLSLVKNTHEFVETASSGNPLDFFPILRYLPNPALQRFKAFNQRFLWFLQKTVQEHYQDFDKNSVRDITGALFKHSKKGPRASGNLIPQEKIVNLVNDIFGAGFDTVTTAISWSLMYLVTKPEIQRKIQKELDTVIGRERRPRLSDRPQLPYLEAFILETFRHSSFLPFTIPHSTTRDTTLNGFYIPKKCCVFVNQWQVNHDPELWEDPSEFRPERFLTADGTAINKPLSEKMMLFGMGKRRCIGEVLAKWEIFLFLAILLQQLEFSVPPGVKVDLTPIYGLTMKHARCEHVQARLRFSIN

Cytochrome P450 2C19 = Cytochrome P450 2C19 (Homo sapiens, UniProt P33261); experiment: Inhibition of CYP2C19; type: ADME
Cytochrome P450 2C9 = Cytochrome P450 2C9 (Homo sapiens, UniProt P11712); experiment: Inhibition of CYP2C9; type: ADME
Cytochrome P450 2D6 = Cytochrome P450 2D6 (Homo sapiens, UniProt P10635); experiment: Inhibition of CYP2D6; type: ADME
Cytochrome P450 3A4 = Cytochrome P450 3A4 (Homo sapiens, UniProt P08684); experiment: Inhibition of CYP3A4; type: ADME
[12] = biological target: Voltage-gated inwardly rectifying potassium channel KCNH2 (Homo sapiens, UniProt Q12809); experiment: Binding affinity to human ERG by fluorescence-polarization binding assay
[13] = biological target: T4, C-C chemokine receptor type 4 (Homo sapiens, UniProt P51679); experiment: Antagonist activity at CCR4; type: functional
T4 sequence (P51679 whole entry): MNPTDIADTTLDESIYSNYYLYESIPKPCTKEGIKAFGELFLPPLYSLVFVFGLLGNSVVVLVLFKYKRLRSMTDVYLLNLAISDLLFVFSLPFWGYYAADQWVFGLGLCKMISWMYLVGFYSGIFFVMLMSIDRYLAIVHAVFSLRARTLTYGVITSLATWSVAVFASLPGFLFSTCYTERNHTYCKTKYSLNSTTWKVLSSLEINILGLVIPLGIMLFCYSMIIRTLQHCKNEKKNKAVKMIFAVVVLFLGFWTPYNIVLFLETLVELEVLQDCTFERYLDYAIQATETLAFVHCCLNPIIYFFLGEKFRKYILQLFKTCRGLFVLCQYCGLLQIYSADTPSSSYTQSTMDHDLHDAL

[14] = biological target: C-C chemokine receptor type 5 (Homo sapiens, UniProt P51681); experiment: Antagonist activity at CCR5 at 10 uM; type: functional; set-up: scale not given: the % may be the effect or the level left
[15] = Half life in po dosed in rat; type: ADME, organism-based; details: in vivo
[16] = biological target: C-C chemokine receptor type 1 (Homo sapiens) (UniProt P32246); experiment: Antagonist activity at CCR1

Chain of Cytochrome P450 2D6 (P10635 whole entry): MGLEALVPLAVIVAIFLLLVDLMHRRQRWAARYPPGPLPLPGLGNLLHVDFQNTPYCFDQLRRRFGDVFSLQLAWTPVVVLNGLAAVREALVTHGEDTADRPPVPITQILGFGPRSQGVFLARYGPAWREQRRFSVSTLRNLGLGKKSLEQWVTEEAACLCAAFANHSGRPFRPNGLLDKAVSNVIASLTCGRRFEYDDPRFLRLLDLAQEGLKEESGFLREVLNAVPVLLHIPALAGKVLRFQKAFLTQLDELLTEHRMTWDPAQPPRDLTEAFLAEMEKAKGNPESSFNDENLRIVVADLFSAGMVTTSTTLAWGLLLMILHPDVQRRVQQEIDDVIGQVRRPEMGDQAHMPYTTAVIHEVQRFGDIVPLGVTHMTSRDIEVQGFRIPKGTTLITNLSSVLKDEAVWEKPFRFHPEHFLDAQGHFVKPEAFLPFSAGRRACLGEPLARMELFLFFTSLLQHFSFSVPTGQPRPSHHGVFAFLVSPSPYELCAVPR
Chain of Cytochrome P450 2C19 (P33261 whole entry): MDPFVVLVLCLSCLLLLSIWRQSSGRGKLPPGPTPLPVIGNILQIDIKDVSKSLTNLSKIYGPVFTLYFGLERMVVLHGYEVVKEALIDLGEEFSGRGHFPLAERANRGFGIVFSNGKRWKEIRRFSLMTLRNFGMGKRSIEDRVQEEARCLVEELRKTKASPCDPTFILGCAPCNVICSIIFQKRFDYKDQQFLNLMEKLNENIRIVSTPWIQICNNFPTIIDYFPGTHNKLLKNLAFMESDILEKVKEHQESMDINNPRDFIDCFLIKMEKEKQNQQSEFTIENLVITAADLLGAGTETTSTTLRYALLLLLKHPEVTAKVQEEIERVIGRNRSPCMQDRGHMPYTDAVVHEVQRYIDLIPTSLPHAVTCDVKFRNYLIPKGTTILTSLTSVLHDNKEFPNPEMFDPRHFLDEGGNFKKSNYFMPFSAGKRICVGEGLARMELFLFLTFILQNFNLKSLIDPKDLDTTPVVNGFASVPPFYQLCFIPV
Chain of C-C chemokine receptor type 5 (P51681 whole entry, looked up): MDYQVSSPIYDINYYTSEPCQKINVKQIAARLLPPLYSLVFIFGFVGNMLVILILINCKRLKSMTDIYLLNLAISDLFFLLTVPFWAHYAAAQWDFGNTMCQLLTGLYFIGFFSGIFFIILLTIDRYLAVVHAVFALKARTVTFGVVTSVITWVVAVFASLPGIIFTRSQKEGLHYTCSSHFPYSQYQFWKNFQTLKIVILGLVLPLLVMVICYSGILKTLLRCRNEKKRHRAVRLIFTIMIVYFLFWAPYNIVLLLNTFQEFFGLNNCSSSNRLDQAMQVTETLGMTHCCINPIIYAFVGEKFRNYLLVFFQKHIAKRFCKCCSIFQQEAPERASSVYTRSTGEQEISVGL
Chain of C-C chemokine receptor type 2 (Mus musculus, UniProt P51683) (P51683 whole entry): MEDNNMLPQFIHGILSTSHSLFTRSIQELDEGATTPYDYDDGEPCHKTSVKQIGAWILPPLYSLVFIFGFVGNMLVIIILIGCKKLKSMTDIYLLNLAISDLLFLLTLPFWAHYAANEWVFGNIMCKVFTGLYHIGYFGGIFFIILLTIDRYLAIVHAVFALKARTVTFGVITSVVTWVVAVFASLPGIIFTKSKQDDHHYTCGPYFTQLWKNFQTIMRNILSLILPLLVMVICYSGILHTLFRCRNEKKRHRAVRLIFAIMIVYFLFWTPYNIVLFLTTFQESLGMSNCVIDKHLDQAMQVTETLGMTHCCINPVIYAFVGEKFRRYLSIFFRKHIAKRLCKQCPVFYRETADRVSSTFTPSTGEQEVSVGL
Chain of Cytochrome P450 2C9 (P11712 whole entry): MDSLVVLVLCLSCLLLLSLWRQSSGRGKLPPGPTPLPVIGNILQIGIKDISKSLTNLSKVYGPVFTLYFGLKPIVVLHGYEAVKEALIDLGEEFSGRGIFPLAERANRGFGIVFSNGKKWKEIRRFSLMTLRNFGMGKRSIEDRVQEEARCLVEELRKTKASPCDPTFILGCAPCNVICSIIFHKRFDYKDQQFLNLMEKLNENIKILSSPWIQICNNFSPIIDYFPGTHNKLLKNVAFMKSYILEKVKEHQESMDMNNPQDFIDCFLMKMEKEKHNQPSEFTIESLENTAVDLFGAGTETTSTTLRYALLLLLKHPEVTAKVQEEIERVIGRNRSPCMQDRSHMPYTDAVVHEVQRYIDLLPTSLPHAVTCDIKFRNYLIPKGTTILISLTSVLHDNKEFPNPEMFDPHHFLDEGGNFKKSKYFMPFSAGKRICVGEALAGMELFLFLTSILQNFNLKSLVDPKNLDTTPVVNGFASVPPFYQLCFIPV
Chain of Voltage-gated inwardly rectifying potassium channel KCNH2 (Q12809 whole entry): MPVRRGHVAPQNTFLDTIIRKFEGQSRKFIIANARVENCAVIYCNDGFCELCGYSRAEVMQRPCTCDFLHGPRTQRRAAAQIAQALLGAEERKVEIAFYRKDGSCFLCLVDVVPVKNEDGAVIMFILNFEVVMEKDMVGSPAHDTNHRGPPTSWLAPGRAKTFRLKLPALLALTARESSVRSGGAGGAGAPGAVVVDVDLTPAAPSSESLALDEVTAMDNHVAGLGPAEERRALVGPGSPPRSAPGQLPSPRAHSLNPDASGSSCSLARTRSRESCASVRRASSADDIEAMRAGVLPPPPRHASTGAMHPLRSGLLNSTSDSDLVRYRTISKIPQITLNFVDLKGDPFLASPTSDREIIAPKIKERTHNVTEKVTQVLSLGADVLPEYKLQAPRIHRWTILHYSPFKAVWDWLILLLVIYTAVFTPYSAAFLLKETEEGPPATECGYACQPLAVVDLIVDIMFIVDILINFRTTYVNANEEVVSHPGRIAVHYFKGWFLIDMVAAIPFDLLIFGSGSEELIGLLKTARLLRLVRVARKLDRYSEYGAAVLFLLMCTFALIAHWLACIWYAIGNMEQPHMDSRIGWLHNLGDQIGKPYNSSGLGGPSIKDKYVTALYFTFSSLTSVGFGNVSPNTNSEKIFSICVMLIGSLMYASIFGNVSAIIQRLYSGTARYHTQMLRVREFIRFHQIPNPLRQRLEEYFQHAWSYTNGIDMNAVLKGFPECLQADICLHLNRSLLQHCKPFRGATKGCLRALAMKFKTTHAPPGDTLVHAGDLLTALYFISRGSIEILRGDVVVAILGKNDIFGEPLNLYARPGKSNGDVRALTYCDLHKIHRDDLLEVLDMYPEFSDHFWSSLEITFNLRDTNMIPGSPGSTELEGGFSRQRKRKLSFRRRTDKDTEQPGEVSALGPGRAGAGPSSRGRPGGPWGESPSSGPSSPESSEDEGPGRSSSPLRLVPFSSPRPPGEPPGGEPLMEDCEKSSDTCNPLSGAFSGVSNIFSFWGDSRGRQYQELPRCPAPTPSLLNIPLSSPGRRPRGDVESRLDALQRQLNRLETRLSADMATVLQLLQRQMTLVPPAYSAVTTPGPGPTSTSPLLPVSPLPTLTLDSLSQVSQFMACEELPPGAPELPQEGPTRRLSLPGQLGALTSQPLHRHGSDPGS
Chain of Cytochrome P450 3A4 (P08684 whole entry): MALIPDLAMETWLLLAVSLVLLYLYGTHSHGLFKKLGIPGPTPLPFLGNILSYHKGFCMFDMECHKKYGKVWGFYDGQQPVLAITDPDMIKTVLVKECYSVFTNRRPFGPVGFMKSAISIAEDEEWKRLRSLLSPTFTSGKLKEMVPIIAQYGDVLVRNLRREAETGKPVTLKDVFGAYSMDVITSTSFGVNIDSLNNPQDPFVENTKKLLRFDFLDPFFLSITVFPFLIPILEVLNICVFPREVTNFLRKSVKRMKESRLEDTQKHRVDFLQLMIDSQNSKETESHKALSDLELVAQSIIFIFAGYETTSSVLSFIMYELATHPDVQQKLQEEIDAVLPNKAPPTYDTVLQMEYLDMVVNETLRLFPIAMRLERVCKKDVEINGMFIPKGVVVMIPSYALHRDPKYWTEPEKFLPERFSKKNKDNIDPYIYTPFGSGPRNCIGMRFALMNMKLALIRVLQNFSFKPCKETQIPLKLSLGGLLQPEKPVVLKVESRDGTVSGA

SMILES: CS(=O)(=O)Nc1cc(Cl)ccc1Oc1ccccc1C(=O)O
- pKi [1]: 6.40

SMILES: O=S(=O)(Nc1cc(Cl)cnc1Oc1cccnn1)c1ccc(Cl)c(Cl)c1
- pKi [1]: 6.70

SMILES: O=C(O)c1ccccc1Oc1cnccc1NS(=O)(=O)c1ccc(Cl)c(Cl)c1
- pKi [1]: 7.30
- inhibition [4]: 15%
- inhibition [5]: 0%

SMILES: Cc1ncccc1Oc1ncc(C#N)cc1NS(=O)(=O)c1ccc(Cl)c(Cl)c1
- pKi [1]: 7.30
- inhibition [4]: 43%
- inhibition [5]: 12%
- logD [6]: 1.5

SMILES: O=S(=O)(Nc1cc(Cl)cnc1Oc1cncc(Cl)c1)c1ccc(Cl)c(Cl)c1
- pKi [1]: 7.90
- inhibition [4]: 55%
- inhibition [5]: 0%
- logD [6]: 3.1
- bioavailability [9]: 58%
- half-life [10]: 1.2 h
- clearance [11]: 2.4 mL/min/kg
- Vd (Rattus norvegicus): 0.2 L/kg
- pIC50 (Cytochrome P450 1A2): < 4.00
- pIC50 (Cytochrome P450 2C19): 5.18
- pIC50 (Cytochrome P450 2C9): 5.97
- pIC50 (Cytochrome P450 2D6): < 4.00
- pIC50 (Cytochrome P450 3A4): 6.36

SMILES: O=C(NCCO)c1ccccc1Oc1ncc(Cl)cc1NS(=O)(=O)c1ccc(Cl)c(Cl)c1
- pKi [1]: 7.60
- inhibition [4]: 31%
- inhibition [5]: 0%
- logD [6]: 2.1
- bioavailability [9]: 37%
- half-life [10]: 1.1 h
- clearance [11]: 13 mL/min/kg
- Vd (Rattus norvegicus): 0.47 L/kg
- pIC50 [12]: < 4.20
- pKi [13]: 5.80
- Activity [14]: < 10%

SMILES: Cc1ncccc1Oc1ncc(Cl)cc1NS(=O)(=O)c1ccc(Cl)c(Cl)c1
- pKi [1]: 8.00
- inhibition [4]: 72%
- inhibition [5]: 50%
- logD [6]: 2.7
- bioavailability [9]: 75%
- half-life [10]: 0.8 h
- half-life [15]: 2.3 h
- clearance [11]: 4.3 mL/min/kg
- Vd (Rattus norvegicus): 0.34 L/kg
- pIC50 [12]: < 4.50
- pIC50 (Cytochrome P450 1A2): < 4.00
- pIC50 (Cytochrome P450 2C19): 4.65
- pIC50 (Cytochrome P450 2C9): 5.87
- pIC50 (Cytochrome P450 2D6): < 4.00
- pIC50 (Cytochrome P450 3A4): 4.71
- pKi [13]: 5.90
- Activity [14]: 40%

SMILES: O=C(O)c1ccccc1Oc1nccnc1NS(=O)(=O)c1ccc(Cl)c(Cl)c1
- pKi [1]: 6.10

SMILES: O=C(O)c1ccccc1Oc1ncncc1NS(=O)(=O)c1ccc(Cl)c(Cl)c1
- pKi [1]: 6.40

Next, values leading:

- pKi [1]: 6.40
- pKi [2]: 6.30
SMILES: O=C(O)c1ccccc1Oc1c(Cl)cccc1NS(=O)(=O)c1ccc(Cl)cc1

- pKi [1]: 8.30
SMILES: O=C(O)c1ccccc1Oc1ccc(Cl)cc1NS(=O)(=O)c1ccc(Cl)s1

- pKi [1]: 7.70
- inhibition [3]: 65%
- pKi [2]: 6.80
SMILES: O=C(O)c1ccccc1Oc1ccc(Cl)cc1NS(=O)(=O)c1ccc(Cl)cc1

- pKi [1]: 6.10
- pKi [7]: 6.30
- pKi [8]: 5.80
SMILES: O=C(O)c1ccccc1Oc1ccc(C(F)(F)F)cc1NS(=O)(=O)c1ccc(Cl)cc1

- pKi [1]: 6.60
- pKi [7]: 6.50
- pKi [8]: 5.70
SMILES: O=C(O)c1ccccc1Oc1ccccc1NS(=O)(=O)c1ccc(Cl)cc1

- pKi [1]: < 5.50
SMILES: CS(=O)(=O)c1ccc(Oc2ccccc2C(=O)O)c(NS(=O)(=O)c2ccc(Cl)cc2)c1

- pKi [1]: < 5.50
- pKi [16]: < 5.50
SMILES: O=C(O)c1ccccc1Oc1cccc(F)c1NS(=O)(=O)c1ccc(Cl)cc1
